The text below walks through data of PMC3068229 (Biochemistry, 2011).

Assay [1] deals with T1, annexin A1 (Mus musculus, UniProt P10107).
T1 sequence (P10107 1-346): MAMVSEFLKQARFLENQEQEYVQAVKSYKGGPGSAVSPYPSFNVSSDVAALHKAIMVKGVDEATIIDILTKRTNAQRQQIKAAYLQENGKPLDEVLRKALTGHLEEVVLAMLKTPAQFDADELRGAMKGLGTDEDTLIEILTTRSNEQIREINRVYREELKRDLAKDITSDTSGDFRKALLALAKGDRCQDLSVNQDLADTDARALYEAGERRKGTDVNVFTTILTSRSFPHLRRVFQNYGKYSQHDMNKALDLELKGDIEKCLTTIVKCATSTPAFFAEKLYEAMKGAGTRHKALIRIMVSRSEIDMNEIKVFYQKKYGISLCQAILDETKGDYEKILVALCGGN
The assay can be described thus: SPR, carbohydrates flowed over annexin A1 immobilized on NTA chips. It is filed as binding. Conditions: annexin A1 1 µM immobilized. In a few lines: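 The NTA chip was primed with 500 μM NiCl2 in HBS-EP running buffer (10 mM HEPES pH 7.4, 150 mM NaCl, 50 μM EDTA, 0.05% Tween-20), then His-tagged mouse annexin A1 (1 μM) was captured. Test glycans, either free glycosaminoglycans or polyacrylamide-coupled glycans at 5 or 50 μg/mL, or buffer alone, were injected for 3 min in HBS-N with 1 mM CaCl2 and 1 mM MgCl2. After dissociation, the chip was regenerated with 35 mM EDTA.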

The target in assay [2] is T1, annexin A1. The experiment in a line: Glycan array. It counts as binding. Conditions: annexin A1-His 0.2 mg/ml, 2 mM CaCl2, 2 mM MgCl2, fluorescence (RFU). The gist of the method: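 Recombinant full-length mouse annexin A1 with a C-terminal His6 tag was expressed in E. coli BL21(DE3) with 1 mM IPTG induction, purified on Ni-NTA and dialysed into 20 mM Tris pH 7.9 with 250 mM NaCl. The array was probed with 0.2 mg/mL protein in TBS-CM (pH 7.4) containing 1% BSA and 0.05% Tween-20, for 60 min at room temperature in a humid chamber. Read-out was mean RFU of 6 replicates after dropping the highest and lowest values.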

As for `CO[C@H]1O[C@H](COS(=O)(=O)O)[C@@H](O[C@@H]2O[C@@H](C(=O)O)[C@@H](O[C@H]3O[C@H](COS(=O)(=O)O)[C@@H](O[C@@H]4O[C@H](C(=O)O)[C@@H](O[C@H]5O[C@H](COS(=O)(=O)O)[C@@H](O)[C@H](O)[C@H]5NS(=O)(=O)O)[C@H](O)[C@H]4O)[C@H](OS(=O)(=O)O)[C@H]3NS(=O)(=O)O)[C@H](O)[C@H]2OS(=O)(=O)O)[C@H](O)[C@H]1NS(=O)(=O)O` [arixtra, fondaparinux sodium], the “Glycosaminoglycan binding to annexin A1 immobilized on NTA SPR chip” value at annexin A1 [1] (glycosaminoglycans 5 or 50 µg/mL) was “bound less well”. In the case of `O=C[C@H](O)[C@@H](O)[C@H](O)[C@H](O)C(=O)O` [glucuronic acid], the “Annexin A1 binding on glycan array” value at annexin A1 [2] is “among the best recognized glycans”. On to LacNAc, for which the “Binding to annexin A1 immobilized on NTA SPR chip” value on annexin A1 [1] (carbohydrate flowed over) is “did not interact”.

For the compound “[3OSO3^−][6OSO3^−]Galβ1-4[6OSO3^−]GlcNAcβ-Sp0 [compound 26]”, the “Annexin A1 binding on glycan array” value on annexin A1 [2] is “strongest binder”; on annexin A1 [2] (listed as [3OSO3^− ][6OSO3^−]Galβ1-4[6OSO3^−]GlcNAcβ), “best binder”.
